Most compounds without a hit are left out; they make up all but 4.6% or so of the library.
TAAR1 antagonist – human TAAR1 antagonists, primary screen, Fluo-8 calcium fluorescence, CHO RD-HGA16 cells; Trace amine-associated receptor 1 (Homo sapiens), Q96RJ0; antagonist; inhibition, % at 3 µM; 360,000 compounds, 1.5% hits;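 active = inhibition above a per-plate cutoff, the mean inhibition of test compounds on that plate plus 3 SD, cut at about 49% in these data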;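 note: 0% = DMSO plus EC80 beta-PEA response and 100% = DMSO alone without agonist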
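Assay system: RD-HGA16 CHO cells with stable hTAAR1 and Gα16 / Reagent: EC80 β-phenethylamine stimulus / Doses: 3 µM, single point / Timing: dye loading 75 min at 37 °C, then 30 min room temperature / Measured by: Fluo-8 intracellular calcium dye fluorescence, real-time kinetic reads / Controls: vehicle wells and EC80 agonist wells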
OX1R antag-1 – OX1R (HCRTR1) antagonists, primary screen, fluorescence, CHO/OX1R cells, Fluo-8 calcium, orexin A; Fluo-8 calcium fluorescence; inhibition, % at 5 µM; 330,000 compounds, 0.43% hits;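 active = inhibition above its plate's threshold, mean inhibition of all tested compounds on the plate plus 3 SD, cut at about 37% in these data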;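 note: 0% = orexin A challenge wells and 100% = SB-334867-A antagonist wells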
Target sequence (O43613 whole entry, looked up): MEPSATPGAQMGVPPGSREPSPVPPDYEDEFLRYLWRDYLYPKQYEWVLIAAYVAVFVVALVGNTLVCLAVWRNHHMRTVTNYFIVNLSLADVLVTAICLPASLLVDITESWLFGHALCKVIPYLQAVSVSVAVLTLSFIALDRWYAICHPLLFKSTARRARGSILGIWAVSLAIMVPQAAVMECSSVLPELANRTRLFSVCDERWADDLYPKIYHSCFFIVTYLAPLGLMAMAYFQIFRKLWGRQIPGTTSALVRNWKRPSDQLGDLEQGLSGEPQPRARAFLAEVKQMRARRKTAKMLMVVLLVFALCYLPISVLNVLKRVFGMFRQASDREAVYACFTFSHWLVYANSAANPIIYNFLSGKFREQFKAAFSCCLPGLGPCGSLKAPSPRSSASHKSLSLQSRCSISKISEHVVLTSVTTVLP
CHO parental Ca – ATP-evoked calcium signal inhibitors, parental CHO, primary screen, counter-screen for OX1R antagonist project, cell-based, fluorescence, Fluo-8 calcium dye; parental CHO-K1, ATP-induced calcium, Fluo-8 fluorescence; AID 463079, 2010; 330,000 compounds, 0.63% hits; inhibition, % at 5.6 µM;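 active = inhibition above that plate's mean sample inhibition plus 3 SD, cut at about 26% in these data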;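 note: 0% = ATP-challenged DMSO wells and 100% = DMSO wells without ATP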
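Material: Parental CHO cells | Reagent: ATP | Compound dosing: Single nominal dose of 5.6 µM per compound | Detection: Intracellular calcium via Fluo-8 no-wash fluorescent dye | Read-out: % inhibition of ATP-induced calcium mobilization | Benchmarks: Low control ATP plus DMSO, high control DMSO only | Replicates: Singlicate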
OX1R antag-2 – antagonists of human orexin 1 receptor (OX1R); Orexin/Hypocretin receptor type 1 (Homo sapiens), O43613; OX1R-expressing cells, FRET antagonist read-out; inhibition, % at 6.6 µM; 330,000 compounds, 1.8% hits; in the data active = inhibition mostly above about 38%, no sharp cut-off; inactive = mostly below about 40%;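 note: 0% = agonist challenge alone and 100% = reference antagonist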
TAAR1 ag – human TAAR1 agonists, primary screen, Fluo-8 calcium fluorescence, CHO RD-HGA16 cells. 360,000 compounds, 0.99% hits. vehicle wells 0%, saturating PEA agonist 100%. AID 624467, 2012. activation, % at 3 µM;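 active = activation above the mean activation of all test compounds in the run plus 3 SD, cut at about 38% in these data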
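Test system: RD-HGA16 (CHO) cells co-expressing Gα16 and hTAAR1 / Benchmarks: DMSO vehicle as 0%, PEA at EC100 as 100% / Repeats: no replicates (n 1) / Measure: % activation from peak over basal fluorescence ratio, DMSO-to-PEA scaled / Timing: 17-24 h plating, Fluo-8 75 min 37 °C, 30 min RT / Technique: kinetic Fluo-8 calcium fluorescence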
GPR7 antag – GPR7 receptor antagonists, primary screen, cell-based, fluorescence, single concentration; AID 1861, 2009; Neuropeptides B/W receptor type 1 (Homo sapiens), P48145; 290,000 compounds, 1.1% hits; inhibition, % at 4.4 µM; GPR7-expressing cells, fluorescence antagonist assay; in the data active = inhibition above about 16%, passing the limit was not always enough;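 note: cells stimulated with the agonist NPW; 0% = agonist with vehicle and 100% = vehicle without agonist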
The depositor's hits bear a star; / = no result given.

SMILES	TAAR1 antagonist	OX1R antag-1	CHO parental Ca	OX1R antag-2	TAAR1 ag	GPR7 antag
C=CCNC(=O)COC(=O)c1ccc(Sc2nncn2C)c([N+](=O)[O-])c1	15	-23	5	73*	-1	1
Oc1c(Cl)cc(Cl)cc1Sc1cc(Cl)cc(Cl)c1O	/	73*	101*	60*	/	2
Cc1nn(Cc2c(Cl)cccc2Cl)c(C)c1NC(=O)c1cc(C(C)C)on1	-10	89*	91*	6	0	-5
COc1cccc(NC(=O)c2cc3ccccc3o/c2=N\O)c1	25	-24	-11	24	7	0
CCOC(=O)C1(C)CCCN(C(=O)CCc2ccccc2)C1 (stereo unspecified)	-22	/	/	/	3	/
Cc1nn(S(=O)(=O)c2cccs2)c(C)c1Sc1ccc([N+](=O)[O-])cc1	45	21	41*	56	1	5
CCCCC(=O)NC(=S)Nc1cc([N+](=O)[O-])ccc1OC	-42	-14	41*	19	0	-12
Cc1nn(-c2ccccc2)c2sc(-c3n[nH]c(=S)o3)cc12	9	5	-14	41*	2	2
c1ccc(COc2ncnc3c2ncn3CCCNCc2cccs2)cc1	-27	/	/	/	0	/
CCN(C(=O)COC(=O)/C=C/c1cccc(Br)c1)C1CCS(=O)(=O)C1 (stereo unspecified)	-31	-13	-2	21	1	-13
COc1ccc(C(=O)Nc2cccc3cccnc23)cc1OC	-5	-15	-15	49*	8	0
CNC(=O)C[C@@H]1C(=O)N(C2CCCCC2)CC1(C)C	0	/	/	/	-1	/
COC/C=C/C1=CC2=CC(=O)C(C)(O)C(=O)C2=CO1 (stereo unspecified)	/	6	1	-2	/	/
CC(=O)Nc1ccc(NC(=O)c2cc([N+](=O)[O-])cc([N+](=O)[O-])c2)cc1	17	-9	-5	57*	7	-15
CCOC(=O)N1CCN(C(=O)C[C@H]2C[C@@]3(C(=O)OC)C(=C[C@H](C(C)C)O[C@@H]3C3CC3)N(Cc3ccccc3)C2=O)CC1	3	/	/	/	0	/
O=C(N/N=C/c1ccc([N+](=O)[O-])o1)C(O)c1ccccc1 (stereo unspecified)	-11	-3	-7	36*	3	-6
O=C(CSc1ccccc1)Nc1nnc(C2CC2)s1	-24	-4	30*	21	8	15
CN(C)CCNc1ncnc2c1ncn2[C@H]1CN(Cc2cccs2)C[C@@H](CO)O1	-4	/	/	/	1	/
O[C@@H](Cc1ccccc1)[C@@H](/C=C/c1ccccc1)N(Cc1ccccc1)Cc1ccccc1	0	/	/	/	-1	/
Cc1cc(NC(=O)CSc2nnc(-c3ccc([N+](=O)[O-])cc3)o2)no1	-12	-9	5	59*	3	-14
CN1CCN(NC(=O)c2ccc(F)cc2)CC1	4	-18	8	2	9	2
CSc1nccn1CC(=O)Nc1ccc(F)cc1	8	-12	41*	7	2	4
COc1cccc(-c2cc(C(=O)Nc3cccc(O)c3)no2)c1	34	15	-6	71*	8	-11
O=C1c2cccc3c(N4CCCCC4)ccc(c23)C(=O)N1c1ccccn1	6	51*	31	48	13	4
CC(Oc1ccc(Br)cc1)C(=O)Nc1ccncc1 (stereo unspecified)	21	0	-1	14	21	3
SMILES	TAAR1 antagonist	OX1R antag-1	CHO parental Ca	OX1R antag-2	TAAR1 ag	GPR7 antag
O=C(N/N=C/c1ccccn1)c1sc2ccccc2c1Cl	8	30	31	64*	6	19*
O=c1c2ccccc2sn1-c1cccc(Cl)c1	22	/	/	/	39*	/
CCc1ccc(Nc2nnc(SCC(=O)c3c(N)n(C4CC4)c(=O)[nH]c3=O)s2)cc1	2	-17	-16	6	8	/
N#C/C(=C\Nc1ccc2c(c1)OCCO2)c1nc(-c2ccccc2)cs1	22	-7	-4	9	7	-5
COC(=O)c1cccc(NC(=O)CCSc2ccc(Cl)cc2)c1C	91*	2	28	13	77*	-1
O=[N+]([O-])C(/C=C(\Cl)[N+](=O)[O-])=C(N1CCCCC1)N1CCCCC1	10	-21	-16	64*	6	2
COC(=O)C1=C(C)N(Cc2cccc(C(F)(F)F)c2)C(=NCc2ccc3c(c2)OCO3)NC1CCc1ccccc1 (stereo unspecified)	-12	/	/	/	13	/
CCN(CC)Cc1c(O)ccc2c(-c3ccccc3)cc(=O)oc12	-10	-29	-16	61*	11	-2
O=C(O)COc1c(-c2ccco2)oc2ccccc2c1=O	3	-3	-9	14	0	-11
O=c1c2ccccc2ncn1-c1ccc([N+](=O)[O-])cc1[N+](=O)[O-]	-2	-11	18	58*	12	9
Cc1nc(Cl)c(C(=O)NC(=O)Nc2cccc(C(F)(F)F)c2)c(C)c1[N+](=O)[O-]	29	7	19	41	42*	-13
Cc1ccccc1-c1ccc2c(c1)[C@@H]1C[C@H]3[C@@H](CN1CC2)[C@H](C)OC(c1ccccc1)N3C (stereo partly specified)	-17	/	/	/	3	/
Nc1ccc(-c2c3ccc(=O)cc-3oc3cc(O)ccc23)c(C(=O)O)c1	/	87*	58*	63*	/	/
CCCn1cnnc1CNC(=O)[C@@H](Cc1ccccc1)NC(=O)[C@H]1O[C@@H](n2ccc(=O)[nH]c2=O)[C@H](O)[C@@H]1O	-19	/	/	/	4	/
Cc1ccc(-c2cc(C(=O)N3CCN(c4ccccc4O)CC3)c3ccccc3n2)o1	62*	-9	-3	9	14	-14
COc1ccc([N+](=O)[O-])cc1NC(=S)NC(C)=O	-5	-13	-2	12	7	-4
Cc1ccc(S(=O)(=O)N2CCCCC2)cc1NC(=O)c1cncc(Br)c1	-7	/	/	/	6	/
CCCCC1Cc2[nH]c(=S)[nH]c(=O)c2C(c2cccc3ccccc23)O1 (stereo unspecified)	-9	/	/	/	-1	/
O=S(=O)(c1ccc(F)cc1F)N1CCCN(c2ccc(C(F)(F)F)cn2)CC1	-27	-14	-32	0	0	-6
